# Reference: PubChem BioAssay
# Calls of active or inactive are those of the source.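 The calls were made as follows, unless noted: active = potentiation averaged over duplicate wells exceeding buffer-only control mean by more than 3 SD; inactive = the rest.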
# How the values were obtained:
# [1] = nonspecific flux increase, KCNQ1-free cells – parental CHO cells, counter-screen for KCNQ1 potentiator project (AID 493006;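 active = duplicate-averaged activation above buffer control mean plus 5 SD of those controls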;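 as to activation: fluorescence ratio of max minus min over baseline after K+ and Tl+ depolarization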); conditions: parental CHO-K1 cells, FluxOR thallium flux, at 10 µM; active compounds read high
# How it was run: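 Material: untransfected host CHO-K1 cells with FluxOR thallium dye. Timing: overnight 37 °C plating, 90 min RT dye, 20 min compound. Detection: kinetic FluxOR fluorescence, 10 s baseline, 110 s after stimulus. Read-out basis: max-minus-min fluorescence over baseline, percent of buffer-to-R-L3 span. Replicates: duplicate wells per compound, percent values averaged.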
# [2] = target: Potassium voltage-gated channel subfamily KQT member 1 (Homo sapiens) (UniProt P51787); test: enhancement of KCNQ1 channel thallium flux – FluxOR thallium flux, CHO cells, duplicates, confirmation (AID 493007); conditions: KCNQ1 cell line, FluxOR thallium flux fluorescence, at 10 µM; active compounds read high, % of reference activator effect, buffer zero;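 as to outcome: cells depolarized by a potassium plus thallium sulfate stimulus after compound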
# Chain of Potassium voltage-gated channel subfamily KQT member 1 (Homo sapiens) (P51787 whole entry, looked up): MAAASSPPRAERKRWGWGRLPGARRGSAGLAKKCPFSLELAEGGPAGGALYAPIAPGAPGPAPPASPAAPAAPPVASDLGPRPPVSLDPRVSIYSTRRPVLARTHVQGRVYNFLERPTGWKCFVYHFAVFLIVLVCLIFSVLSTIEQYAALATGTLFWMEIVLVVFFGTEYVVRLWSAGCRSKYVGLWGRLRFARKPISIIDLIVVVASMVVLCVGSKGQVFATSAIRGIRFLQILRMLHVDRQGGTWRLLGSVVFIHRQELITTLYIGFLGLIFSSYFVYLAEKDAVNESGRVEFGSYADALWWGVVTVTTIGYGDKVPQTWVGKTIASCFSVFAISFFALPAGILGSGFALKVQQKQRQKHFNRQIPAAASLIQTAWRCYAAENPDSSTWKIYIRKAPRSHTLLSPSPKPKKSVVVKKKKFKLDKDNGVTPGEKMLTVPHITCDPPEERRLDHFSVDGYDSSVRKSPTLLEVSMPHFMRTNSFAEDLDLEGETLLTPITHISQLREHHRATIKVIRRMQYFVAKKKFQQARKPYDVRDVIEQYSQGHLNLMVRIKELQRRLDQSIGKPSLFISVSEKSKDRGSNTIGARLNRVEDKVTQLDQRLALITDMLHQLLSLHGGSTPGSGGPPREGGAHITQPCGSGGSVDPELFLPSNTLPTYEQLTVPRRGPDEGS
# How it was run: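 Test system – KCNQ1-expressing CHO cell line · Incubation – FluxOR dye loading 90 min, compound exposure 20 min, room temperature · Detection – FluxOR Tl+ flux fluorescence, 10 s baseline plus 110 s recording · Controls – buffer-only wells as 0% and R-L3 activator as 100%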
# [3] = target: Potassium voltage-gated channel subfamily KQT member 2 (Rattus norvegicus) (UniProt O88943); test: KCNQ2 thallium flux enhancement – KCNQ2-CHO-K1 cells, selectivity assay for KCNQ1 potentiator project (AID 493009;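 active = mean duplicate potentiation above the buffer control mean plus 5 SD of buffer wells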;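 also: assay conditions were tuned for KCNQ1 rather than KCNQ2 modulators; signal is max minus min fluorescence divided by baseline after thallium stimulus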); conditions: FluxOR thallium flux fluorescence, at 10 µM; active compounds read high, scaled: buffer 0, activator control 100
# Chain of Potassium voltage-gated channel subfamily KQT member 2 (Rattus norvegicus) (O88943 whole entry, looked up): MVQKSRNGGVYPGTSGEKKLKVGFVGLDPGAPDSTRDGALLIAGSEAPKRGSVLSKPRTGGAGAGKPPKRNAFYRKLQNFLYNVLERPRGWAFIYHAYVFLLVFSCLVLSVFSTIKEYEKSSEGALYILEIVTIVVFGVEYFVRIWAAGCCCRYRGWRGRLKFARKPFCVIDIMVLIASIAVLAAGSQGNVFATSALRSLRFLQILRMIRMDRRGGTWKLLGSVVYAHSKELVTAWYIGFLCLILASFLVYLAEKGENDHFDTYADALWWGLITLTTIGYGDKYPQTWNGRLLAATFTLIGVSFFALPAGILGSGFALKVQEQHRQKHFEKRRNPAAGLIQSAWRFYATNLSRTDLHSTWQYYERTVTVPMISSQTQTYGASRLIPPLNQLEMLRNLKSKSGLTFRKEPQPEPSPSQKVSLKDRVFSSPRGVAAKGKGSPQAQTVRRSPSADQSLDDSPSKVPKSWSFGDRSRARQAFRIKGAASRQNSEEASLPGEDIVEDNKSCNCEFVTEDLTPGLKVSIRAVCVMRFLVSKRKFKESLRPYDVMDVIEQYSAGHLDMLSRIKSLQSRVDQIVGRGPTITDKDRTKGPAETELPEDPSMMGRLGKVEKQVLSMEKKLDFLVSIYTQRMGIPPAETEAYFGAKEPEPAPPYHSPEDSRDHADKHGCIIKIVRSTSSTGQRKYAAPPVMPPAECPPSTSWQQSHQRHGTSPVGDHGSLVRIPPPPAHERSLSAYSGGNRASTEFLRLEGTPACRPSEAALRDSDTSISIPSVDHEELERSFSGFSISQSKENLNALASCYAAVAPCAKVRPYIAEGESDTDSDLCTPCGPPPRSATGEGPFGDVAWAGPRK
# [4] = target: Potassium voltage-gated channel subfamily KQT member 1 (Homo sapiens) (UniProt P51787); test: KCNQ1 activators by electrophysiology – IonWorks patch clamp, KCNQ1-CHO cells, orthogonal assay for KCNQ1 potentiator project, confirmation (AID 493184;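 active = current rise at least 3 SD above the untreated control mean in each of two repeat wells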;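 as to current potentiation: percent change of the same well's current before compound addition so 0% = no change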); conditions: automated patch clamp current, at 10 µM; active compounds read high
# How it was run: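 Read-out: Percent current increase versus pre-compound level | Assay system: CHO cells carrying KCNQ1 | Measured by: Automated perforated-patch electrophysiology | Medium: External bath solution at pH 7.4 | Dosing: One dose, 10 µM final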
Compound,outcome [1],outcome [2],outcome [3],outcome [4],activation [1],potentiation [2],potentiation [3],current potentiation [4]
CCC(/C=N/NC(=O)C1COc2ccccc2O1)CC (stereo not given),inactive,inactive,inactive,inactive,–,–,–,–
O=C(Nc1nnc(-c2ccc(F)cc2)o1)c1cc(Cl)sc1Cl,–,–,–,inactive,330% (active),118% (active),284% (active),–
COc1ccccc1C(=O)OCC(=O)Nc1ccc(Cl)cn1,inactive,inactive,inactive,inactive,–,–,–,–
COc1ccc(/C=C2\SC(=Nc3ccccc3OC)NC2=O)cc1,inactive,inactive,inactive,inactive,–,–,–,–
O=C(NC(=S)Nc1cccc(C(F)(F)F)c1)c1csnn1,–,–,–,inactive,595% (active),308% (active),618% (active),–
CCOc1ccccc1NC(=O)CCC(=O)Nc1ccccc1OCC,inactive,inactive,inactive,inactive,–,–,–,–
CCOC(=O)C1(CC2CCCCO2)CCN(Cc2cc3ccccc3[nH]2)CC1 (stereo not given),inactive,inactive,inactive,inactive,–,–,–,–
S=c1[nH]nc(-c2ccco2)n1/N=C/c1ccc(Cl)c(Cl)c1,–,–,–,inactive,512% (active),290% (active),145% (active),–
COc1ccc2cc(CCNC(=O)C3CCCC3)c(=O)[nH]c2c1,inactive,inactive,inactive,inactive,–,–,–,–
N#CC1=C(Nc2ccccc2)SC=C(c2ccc(Br)cc2)N=C1N1CCOCC1,inactive,inactive,inactive,inactive,–,–,–,–
COc1ccc(C(=O)CC(=O)C(=O)Nc2ccccc2Cl)cc1,–,–,inactive,inactive,139% (active),25% (active),–,–
Cc1cc(/C=N/NC(=O)c2nn(C)cc2Cl)c(C)n1-c1cccc(Br)c1,inactive,inactive,inactive,inactive,–,–,–,–
CCOC(=O)c1sc2ncnc(NCc3ccco3)c2c1C,–,–,–,inactive,332% (active),152% (active),358% (active),–
Cn1ncc([N+](=O)[O-])c1C(=O)N/N=C/c1ccc(F)cc1,inactive,inactive,inactive,inactive,–,–,–,–
COc1ccc(CCC(=O)NCCOc2ccc(C)cc2)cc1,inactive,inactive,inactive,inactive,–,–,–,–
COc1cccc(C(=O)NC(=S)N2c3ccccc3CC2C)c1OC (stereo not given),inactive,inactive,inactive,inactive,–,–,–,–
CCC(Oc1ccc(Cl)cc1)C(=O)N1CC(=O)Nc2ccccc21 (stereo not given),inactive,inactive,inactive,inactive,–,–,–,–
CCc1cc(-c2n[nH]c(C)c2-c2nc3ccccc3s2)c(O)cc1OCC(=O)NN,inactive,inactive,inactive,inactive,–,–,–,–
Cn1c(=O)c2nc3ccccc3nc2n(C)c1=O,–,–,–,inactive,168% (active),30.5% (active),184% (active),–
CC(C)NC(=O)C1(S(=O)(=O)c2ccccc2)CC=CC1,inactive,inactive,inactive,inactive,–,–,–,–

Compound,outcome [1],outcome [2],outcome [3],outcome [4],activation [1],potentiation [2],potentiation [3],current potentiation [4]
CN(CC(=O)NCCc1ccc(F)cc1)Cc1cccc(Cl)c1,inactive,inactive,inactive,inactive,–,–,–,–
CC(C)(C)c1ccc(OCC(=O)NNC(=S)NC(=O)c2ccco2)c(Br)c1,–,–,–,inactive,150% (active),89.5% (active),254% (active),–
CC(=O)CC1(OC(C)=O)C(=O)N(C)c2ccccc21 (stereo not given),inactive,inactive,inactive,inactive,–,–,–,–
COc1cccc2sc(N(CCCN(C)C)C(=O)c3ccc(S(=O)(=O)N4CCCc5ccccc54)cc3)nc12,inactive,inactive,inactive,inactive,–,–,–,–
Cc1ccc2oc(C(=O)N3CCN(c4cccc(C)n4)CC3)c(C)c2c1,inactive,inactive,inactive,inactive,–,–,–,–
CCc1ccc(CNC(=O)CCn2nc(C)c3c(C)n(-c4ccccc4)nc3c2=O)cc1,inactive,inactive,inactive,inactive,–,–,–,–
COc1cc(-c2nnc(COC(=O)c3cccn3C)o2)cc(OC)c1OC,inactive,inactive,inactive,inactive,–,–,–,–
O=c1c2c3c(sc2[nH]c(=S)n1Cc1ccco1)CCC3,–,–,–,inactive,264% (active),108% (active),289% (active),–
CCOC(=O)c1c(NC(=O)C(C)N2CCN(C(=O)c3ccco3)CC2)sc2c1CCCC2 (stereo not given),inactive,–,–,inactive,–,53% (active),160% (active),–
O=C(O)c1ccc2c(c1)C(=O)N(c1ccc(Cl)cn1)C2=O,inactive,inactive,inactive,inactive,–,–,–,–
O=C(NC1CCCC1)C(c1cccnc1)N(C(=O)c1csnn1)C1CC1 (stereo not given),inactive,inactive,inactive,inactive,–,–,–,–
NC(=S)n1[nH]c(-c2ccc([N+](=O)[O-])cc2)c(N=Nc2cccc(Cl)c2)c1=O,–,–,–,inactive,150% (active),34.5% (active),179% (active),–
Cc1ccc(-n2cccc2/C=C2\C(=N)N3N=C(C(C)C)SC3=NC2=O)cc1,inactive,–,inactive,–,–,23.5% (active),–,36% (active)
CC(C)n1c(=S)[nH]c2scc(-c3cccs3)c2c1=O,–,–,–,inactive,491% (active),200% (active),465% (active),–
O=C(COC(=O)c1ccccc1)Nc1ccccc1N1CCOCC1,inactive,inactive,inactive,inactive,–,–,–,–
COc1ccccc1NC(=O)C(=O)NNC(=O)COc1ccc2ccccc2c1,–,–,–,inactive,442% (active),174% (active),555% (active),–
CC(C)(C)C1(O)CC(C(F)(F)F)=NN1C(=O)Cc1ccc([N+](=O)[O-])cc1 (stereo not given),inactive,inactive,inactive,inactive,–,–,–,–
O=C(NCCN1CCOCC1)[C@H](Cc1ccccc1)N1C(=O)c2ccccc2C1=O,inactive,–,–,inactive,–,26% (active),155% (active),–
O=c1[nH]c(C(Cl)(Cl)Cl)nc2ccc3ccccc3c12,–,–,–,inactive,166% (active),50% (active),202% (active),–
CCN(c1ccccc1)S(=O)(=O)c1ccc(NC(=O)c2nc(S(C)(=O)=O)ncc2Cl)cc1,inactive,inactive,–,inactive,–,–,156% (active),–

Compound,outcome [1],outcome [2],outcome [3],outcome [4],activation [1],potentiation [2],potentiation [3],current potentiation [4]
O=C(NC(=S)N1CCc2ccccc21)c1ccccc1Cl,–,–,–,inactive,443% (active),130% (active),416% (active),–
CC(Oc1ccc(Br)cc1)c1nc2c3ccccc3nc(=S)n2[nH]1 (stereo not given),–,–,–,inactive,227% (active),45.5% (active),178% (active),–
COC(=O)c1ccc(COC(=O)c2ccccc2OC)cc1,inactive,inactive,inactive,inactive,–,–,–,–
Cc1ccc(N=Nc2ccc(O)c3ncccc23)cc1,–,–,–,inactive,185% (active),52.5% (active),229% (active),–
COc1cc(OC)cc(C(=O)NNC(=O)C(=O)Nc2cc(OC)c(Cl)cc2OC)c1,–,–,–,inactive,202% (active),64% (active),213% (active),–
O=C(Cn1c(C(F)(F)F)nc2ccccc21)N=Nc1c(O)[nH]c2ccc(Br)cc12,inactive,inactive,inactive,inactive,–,–,–,–
CC(=O)c1c(O)cc(C)n(-c2ccc(F)cc2)c1=O,inactive,inactive,inactive,inactive,–,–,–,–
CCOC(=O)c1c(-c2ccccc2)csc1NC(=S)NC,–,–,–,inactive,286% (active),130% (active),324% (active),–
CC(Oc1ccccc1F)C(=O)/C=C/N(C)C (stereo not given),inactive,inactive,inactive,inactive,–,–,–,–
N=C1S/C(=C\c2ccc(-c3cccc(Cl)c3)o2)C(=O)N1c1nccs1,inactive,–,inactive,inactive,–,19% (active),–,–
C=CCSc1nc2sc3c(c2c(=O)n1CC)CCc1ccccc1-3,–,–,–,inactive,160% (active),91% (active),192% (active),–
N#CCn1c(CCl)nc2ccccc2c1=O,inactive,inactive,inactive,inactive,–,–,–,–
O=C(Nc1cccc(S(=O)(=O)NC2=NCCC2)c1)c1c(F)cccc1Cl,inactive,inactive,inactive,inactive,–,–,–,–
Cc1ccc(O)c(C(=O)CC(=O)c2ccc(Cl)cc2)c1,inactive,inactive,inactive,inactive,–,–,–,–
CCCCn1c(NS(=O)(=O)c2ccc(C)cc2)c(S(=O)(=O)c2ccccc2)c2nc3ccccc3nc21,inactive,inactive,inactive,inactive,–,–,–,–
Cc1[nH]n(-c2ccccc2)c(=O)c1/C=N/N(c1ccccc1)c1ccccc1,inactive,–,inactive,inactive,–,47% (active),–,–
S=c1[nH]c2cc(-c3ccccc3)ccc2o1,–,–,–,inactive,306% (active),89.5% (active),318% (active),–
OCCCCNCc1ccc(OCc2ccc(Cl)cc2)cc1,–,–,–,inactive,220% (active),292% (active),332% (active),–
Cc1ccc(C2C(/C=C3/SC(=S)NC3=O)=C(c3cccs3)Oc3ccccc32)cc1 (stereo not given),–,–,inactive,inactive,142% (active),33% (active),–,–
CC(C)(C)c1ccc(C(=O)NC(=S)Nc2nc3c(s2)CCCC3)cc1,–,–,–,inactive,210% (active),91% (active),217% (active),–
